Test [1] can be described thus: Inhibition of sheep brain tubulin polymerization by DAPI staining-based fluorescence assay. On the set-up: species or system Ovis aries. In short, it runs like this: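 Tubulin was purified by two assembly–disassembly cycles and held at ~2–3 mg/mL in MES assembly buffer with MgCl₂, EGTA and GTP, pH 6.6. Assembly was followed continuously at 37 °C by DAPI fluorescence. IC50 is the concentration halving the maximum assembly rate versus the no-compound rate; mean of three experiments. Reference agents were run the same day.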

Test [2] in a line: Cytotoxicity against human H1299 cells after 72 hrs by CellTitre-Blue assay. Type of test: functional. The note with it: NCI-H1299, 72 h. In a few lines: (§1)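 ATCC lines grown in DMEM (4.5 g/L glucose) with 10% FCS and 1% glutamine at 37 °C, 5% CO₂. Seeded at 5×10³ cells/well and cultured 24 h. Compound added from DMSO (final <0.1%) for 72 h. Resazurin (CellTiter-Blue) added for 2 h, then fluorescence read at ex 560/em 590 nm. IC50 is the 50% fluorescence drop versus untreated cells, in triplicate.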

The next test concerns MDA-MB-231. Description: Cytotoxicity against human MDA-MB-231 cells after 72 hrs by CellTitre-Blue assay. It is filed as functional. The note with it: MDA-MB-231, 72 h. In short, it runs like this:
as §1

Test [3] can be described thus: Cytotoxicity against human HCT116 cells after 72 hrs by CellTitre-Blue assay. It is filed as functional. As to conditions: HCT-116, 72 h.
The test system of the next test is K562. Description: Cytotoxicity against human K562 cells after 72 hrs by CellTitre-Blue assay. The note with it: K562, 72 h. It is filed as functional. In a few lines: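 Cells were kept in RPMI 1640 with 10% FCS and 1% glutamine, humidified, 37 °C, 5% CO₂. Plated at 5×10³ cells/well, grown 24 h, then exposed 72 h to compound delivered in DMSO (below 0.1% final). Viability was read by resazurin reduction over 2 h (fluorescence ex 560, em 590 nm). IC50 is the 50% signal loss relative to untreated wells; triplicate runs.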

The species named for the next test is Ovis aries. In words: Inhibition of sheep brain tubulin polymerization at 10 uM by DAPI staining-based fluorescence assay.
Test [4] is described as follows: Cytotoxicity against human HCT116 cells at 10 uM after 72 hrs by CellTitre-Blue assay. It is filed as functional. The note with it: HCT-116, 72 h.

Molecules are shown by their SMILES. Some results are limits rather than exact numbers.

A word on the IC50: it is the concentration needed to halve the response being measured. The term GI50 denotes the concentration that inhibits growth by half. A high value points to lower sensitivity of the cells. The term inhibition denotes the drop in the measured response relative to a control, in per cent.

Turning to `COc1ccc2c(c1O)OCC=C2c1cc(OC)c(OC)c(OC)c1`, the half-inhibitory concentration (IC50) in test [1] was 3700 nM. Further, the GI50 was found to be 15 nM in test [2], 25 nM in the test with MDA-MB-231, 10 nM in test [3] and 32 nM in the test with K562.

For the molecule `COc1ccc2c(c1N)OCC=C2c1cc(OC)c(OC)c(OC)c1`, in test [1], the IC50 came out at 5000 nM. The GI50 stood at 60 nM in test [2], 65 nM in the test on MDA-MB-231, 50 nM in test [3] and 60 nM with K562.

Molecule `C=C(c1ccc(OC)c(O)c1)c1cc(OC)c(OC)c(OC)c1` showed a half-maximal inhibitory concentration (IC50) in test [1] of 2200 nM. Further, the GI50 worked out at 5 nM in test [2], 4.1 nM with MDA-MB-231, 2.2 nM in test [3] and 5.2 nM in the test on K562.

In the test filed under Ovis aries, `COc1cc(C2=CCOc3ccc(-c4ccccc4)cc32)cc(OC)c1OC` came in with an inhibition of under 10%. In test [3], this molecule registered a GI50 of 400 nM.

In test [1], `COc1ccc2c(c1O)OCCC2c1cc(OC)c(OC)c(OC)c1` (stereo not drawn) gave an IC50 of 6200 nM. The GI50 came to 80 nM in test [2], 60 nM with MDA-MB-231, 75 nM in test [3] and 75 nM in the test on K562.

For `COc1cc(C2=CCOc3cc(F)ccc32)cc(OC)c1OC`, the inhibition in the test filed under Ovis aries is under 10%. The same molecule showed an inhibition at 10 µM in test [4] of under 10%.

In the case of `COc1ccc2c(c1N)OCCC2c1cc(OC)c(OC)c(OC)c1` (stereo not drawn), the midpoint of inhibition in test [1], the IC50, lay at 4100 nM. Also, the GI50 in test [2] came out at 60 nM; in the test on MDA-MB-231, 65 nM; in test [3], 50 nM; in the test with K562, 70 nM.

Take `COc1ccc(/C=C\c2cc(OC)c(OC)c(OC)c2)cc1O` [COMBRETASTATIN A4]: in test [1], the IC50 was 1400 nM. For the same molecule, the GI50 in test [2] came out at 5.1 nM; with MDA-MB-231, 3.2 nM; in test [3], 2.1 nM; in the test with K562 it was 4.3 nM.

The molecule `COc1cc(C2=CCOc3cc(CO)ccc32)cc(OC)c1OC` registered an inhibition in the test listed under Ovis aries of under 10%. The molecule further came in with an inhibition at 10 µM in test [4] of under 10%.

`COc1ccc2c(c1Br)OCC=C2c1cc(OC)c(OC)c(OC)c1` returned an inhibition in the test filed under Ovis aries of under 10%. Moreover, it took 300 nM to inhibit growth in test [3] by half (GI50).

Values taken from ChEMBL document CHEMBL3397000, “Rapid synthesis of 4-arylchromenes from ortho-substituted alkynols: A versatile access to restricted isocombretastatin A-4 analogues as antitumor agents” (Eur J Med Chem, 2015).
